Results reported in ChEMBL document CHEMBL4311968, “New oxadiazoles with selective-COX-2 and EGFR dual inhibitory activity: Design, synthesis, cytotoxicity evaluation and in silico studies” (Eur J Med Chem, 2019).

Experiments:
UO-31 = test: Antiproliferative against human UO31 cells incubated for 24 hrs by MTT assay; type: functional, cell-based; settings: UO-31, 24 h
Outline: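 UO-31 cells from ATCC, grown in DMEM with 10% FBS, 10 ug/mL insulin and 1% penicillin-streptomycin. Seeded at 1.2–1.8 × 10,000 cells/well with test compound for 24 h. MTT read-out: crystals dissolved in acidified isopropanol, absorbance at 570 nm.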

[1] = molecular target: T1, Prostaglandin G/H synthase 1 (Ovis aries, UniProt P05979); test: Inhibition of ovine COX-1 by EIA method
T1 sequence (P05979 whole entry): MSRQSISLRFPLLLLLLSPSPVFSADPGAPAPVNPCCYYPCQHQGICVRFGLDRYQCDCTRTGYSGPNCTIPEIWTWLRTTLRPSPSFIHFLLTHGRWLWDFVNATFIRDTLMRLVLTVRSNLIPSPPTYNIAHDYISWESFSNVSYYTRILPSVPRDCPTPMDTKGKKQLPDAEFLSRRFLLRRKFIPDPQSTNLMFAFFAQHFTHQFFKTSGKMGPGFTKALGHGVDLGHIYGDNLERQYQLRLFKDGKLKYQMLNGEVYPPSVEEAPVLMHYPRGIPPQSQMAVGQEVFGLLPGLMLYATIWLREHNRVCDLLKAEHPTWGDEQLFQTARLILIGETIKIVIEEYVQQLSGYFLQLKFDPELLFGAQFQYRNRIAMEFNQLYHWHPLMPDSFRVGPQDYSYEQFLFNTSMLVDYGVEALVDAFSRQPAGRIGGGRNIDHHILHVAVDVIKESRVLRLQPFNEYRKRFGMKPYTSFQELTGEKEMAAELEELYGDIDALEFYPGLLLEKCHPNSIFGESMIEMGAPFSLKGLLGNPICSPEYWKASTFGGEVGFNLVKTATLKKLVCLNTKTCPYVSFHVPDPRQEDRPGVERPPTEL

[2] = molecular target: Epidermal growth factor receptor (Homo sapiens, UniProt P00533); test: Inhibition of recombinant human GST-tagged EGFR catalytic domain (668 to 1210 residues) expressed in baculovirus expression system using TK-biotin peptide as substrate measured after 10 mins by HTRF assay
Chain of Epidermal growth factor receptor (P00533 whole entry, the tested form may be a part): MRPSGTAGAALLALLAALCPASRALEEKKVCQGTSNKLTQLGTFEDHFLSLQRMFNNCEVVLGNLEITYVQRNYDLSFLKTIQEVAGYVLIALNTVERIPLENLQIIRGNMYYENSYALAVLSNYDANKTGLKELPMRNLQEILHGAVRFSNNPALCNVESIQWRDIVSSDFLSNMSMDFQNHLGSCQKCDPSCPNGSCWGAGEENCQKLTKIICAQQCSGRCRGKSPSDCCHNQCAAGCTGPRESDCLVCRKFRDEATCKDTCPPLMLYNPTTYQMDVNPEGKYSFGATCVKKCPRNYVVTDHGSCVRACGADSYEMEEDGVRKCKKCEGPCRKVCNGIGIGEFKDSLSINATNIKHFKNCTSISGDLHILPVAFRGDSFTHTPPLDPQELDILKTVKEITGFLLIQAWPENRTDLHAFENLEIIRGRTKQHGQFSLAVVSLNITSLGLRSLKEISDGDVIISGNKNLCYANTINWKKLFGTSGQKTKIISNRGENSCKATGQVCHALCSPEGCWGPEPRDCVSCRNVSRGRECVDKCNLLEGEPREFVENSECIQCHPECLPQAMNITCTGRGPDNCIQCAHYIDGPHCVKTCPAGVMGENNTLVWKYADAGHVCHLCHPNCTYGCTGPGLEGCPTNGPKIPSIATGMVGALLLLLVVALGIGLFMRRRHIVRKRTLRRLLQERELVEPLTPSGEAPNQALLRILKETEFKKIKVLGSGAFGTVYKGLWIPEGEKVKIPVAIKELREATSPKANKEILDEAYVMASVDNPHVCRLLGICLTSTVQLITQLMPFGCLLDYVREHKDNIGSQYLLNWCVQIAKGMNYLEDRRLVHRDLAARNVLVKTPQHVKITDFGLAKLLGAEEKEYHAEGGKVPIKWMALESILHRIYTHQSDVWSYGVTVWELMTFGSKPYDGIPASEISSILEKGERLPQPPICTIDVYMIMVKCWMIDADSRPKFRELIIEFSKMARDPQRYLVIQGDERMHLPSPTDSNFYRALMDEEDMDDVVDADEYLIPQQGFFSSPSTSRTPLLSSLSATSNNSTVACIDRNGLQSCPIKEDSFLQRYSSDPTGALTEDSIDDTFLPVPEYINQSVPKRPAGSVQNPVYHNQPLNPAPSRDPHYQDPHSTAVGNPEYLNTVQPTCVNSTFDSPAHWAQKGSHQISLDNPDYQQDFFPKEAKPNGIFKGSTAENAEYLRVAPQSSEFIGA

Structure (SMILES) | IC50 (UO-31) [nM] | IC50 [1] [µM] | IC50 [2] [nM]
O=C(Nc1ccccc1)Nc1nnc(-c2ccccc2)o1 | 33.2 | 6.87 | –
Clc1ccc(/C=N/c2nnc(-c3cccnc3)o2)cc1 | 13.6 | 10.5 | 1130
O=C(Nc1ccccc1)Nc1nnc(-c2ccc(Cl)cc2)o1 | – | 10.9 | –
N#CCC(=O)Nc1nnc(-c2cccnc2)o1 | – | 13.1 | –
Brc1ccc(-c2nnc(CSc3nnc(-c4ccncc4)o3)o2)cc1 | 83.5 | 4.17 | –
O=[N+]([O-])c1ccc(/C=N/c2nnc(-c3ccccc3)o2)cc1 | – | 9.81 | –
CCO/C=N/c1nnc(-c2ccccc2)o1 | – | 14.2 | –
Clc1ccc(/C=N/c2nnc(-c3ccc(Cl)cc3)o2)cc1 | 29.6 | 5.39 | –
Clc1ccc(/C=N/c2nnc(-c3ccccc3)o2)cc1 | – | 11.4 | –
C(=N\Nc1nnc(-c2ccncc2)o1)/c1ccccc1 | – | 10.6 | –
O=C(CSc1nnc(-c2ccncc2)o1)N/N=C/c1ccc([N+](=O)[O-])cc1 | – | 4.49 | –
O=[N+]([O-])c1ccc(/C=N/c2nnc(-c3cccnc3)o2)cc1 | – | 8.29 | –
Clc1ccc(-c2nnc(/N=C/c3ccccc3)o2)cc1 | – | 7.54 | –
COc1cccc2c1C(=O)c1c(O)c3c(c(O)c1C2=O)C[C@@](O)(C(=O)CO)C[C@@H]3O[C@H]1C[C@H](N)[C@H](O)[C@H](C)O1 [DOXORUBICIN] | 7.45 | – | –
Brc1ccc(/C=N/Nc2nnc(-c3ccncc3)o2)cc1 | – | 5.71 | –
Oc1ccc(-c2nnc(CSc3nnc(-c4ccncc4)o3)o2)cc1 | – | 7.96 | –
O=[N+]([O-])c1ccc(/C=N/c2nnc(-c3ccc(Cl)cc3)o2)cc1 | – | 12 | –
Clc1ccc(-c2nnc(CSc3nnc(-c4ccncc4)o3)o2)cc1 | – | 6.84 | –
CCO/C=N/c1nnc(-c2ccc(Cl)cc2)o1 | 52.7 | 15.4 | –
Clc1ccc(/C=N/Nc2nnc(-c3ccncc3)o2)cc1 | – | 8.69 | –
CCO/C=N/c1nnc(-c2cccnc2)o1 | 310 | 12.7 | –
O=C(CSc1nnc(-c2ccncc2)o1)N/N=C/c1ccc(Cl)cc1 | – | 6.78 | –
O=[N+]([O-])c1ccc(/C=N/Nc2nnc(-c3ccncc3)o2)cc1 | 8.6 | 9.87 | 412
O=C(Nc1ccccc1)Nc1nnc(-c2cccnc2)o1 | 5.76 | 9.37 | –
N#CCC(=O)Nc1nnc(-c2ccc(Cl)cc2)o1 | – | 13.7 | –
